Key:
CMy-Tg mice [1] = assay: Survival study in CD8+ T cell-mediated myocarditis; assay type: in vivo, mouse; settings: 0.75 mg/kg i.p. for 4 days; 2.0 × 10^6 OT-1 cells; n = 8
Procedure, shortened: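 Male CMy-Tg and WT C57BL/6 mice (10–12 weeks) received 2.0, 3.5 or 5.0 × 10^6 OT-1 CD8+ T cells i.p. in PBS. Dexamethasone 0.75 mg/kg/day, freshly dissolved in sterile PBS, given i.p. in 100 μL on days 1–4 after cell transfer; controls received PBS. Survival followed for 28 days; Kaplan–Meier analysis, n = 8 per group.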

granzyme B activity [2] = assay type: in vivo, mouse
Procedure, shortened: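 Male CMy-Tg and C57BL/6 WT mice (10–12 weeks) received OT-1 CD8+ T cells i.p. in PBS (2.0, 3.5 or 5.0 × 10^6). Dexamethasone 0.75 mg/kg or PBS i.p. daily, days 1–4. Day 4: probe i.v. (50 μL, 1 μmol/L in PBS) or ProSense 680 (2 nmol/150 μL). After 24 h: FMT-CT under anaesthesia; ex vivo FRI, 680 nm channel.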

[3] = test system: OT-1 CD8+ T cells / CMy-Tg cardiomyocytes; assay: Granzyme B expression in OT-1 CD8+ T cells and co-cultures in vitro; assay type: cell-based, mouse
CMy-Tg mice [4] = assay: Heart and serum markers and histology in CD8+ T cell-mediated myocarditis; assay type: in vivo, mouse; settings: CMy-Tg mice 5 days post transfer of 3.5 × 10^6 OT-1 CD8+ T cells
Procedure, shortened: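 CMy-Tg (n = 12) and WT (n = 4) mice received 3.5 × 10^6 OT-1 CD8+ T cells. PBS vehicle or dexamethasone (0.75 mg/kg) i.p. on days 1–4. Hearts and serum collected at day 5. Heart granzyme B and cleaved caspase-3 measured by Western blot, normalized to GAPDH. Serum granzyme B, interferon-γ and cardiac troponin-I assayed. P values versus vehicle of each strain.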

[5] = target: T1, granzyme B in lysates of CD8+ T cells (Mus musculus, UniProt P04187); assay: Probe activation by lysates of CD8+ T cells; assay type: biochemical
T1 sequence (P04187 21-247): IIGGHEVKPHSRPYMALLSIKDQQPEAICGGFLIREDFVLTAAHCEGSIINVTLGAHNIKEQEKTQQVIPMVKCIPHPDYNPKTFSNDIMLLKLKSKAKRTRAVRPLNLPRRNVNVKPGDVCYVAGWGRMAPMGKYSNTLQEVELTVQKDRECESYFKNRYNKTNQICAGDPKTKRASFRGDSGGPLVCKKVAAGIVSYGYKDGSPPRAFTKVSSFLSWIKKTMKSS

granzyme B activity [6] = assay: Ex vivo FRI in cardiac myosin-induced experimental autoimmune myocarditis; design: species or system mouse; settings: 24 hours post probe injection, 21 days after immunization
Procedure, shortened: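 Balb/cByJ mice were immunized with a murine α-myosin H chain-derived peptide (n = 16); controls received PBS instead (n = 4). Granzyme B-sensitive probe given i.v. on day 20. One day later, excised hearts and sections were imaged by microscopic ex vivo FRI in the 680 nm channel. Exposure: 1 min for tissue, 30 min for heart sections.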

chymotrypsin = assay: Enzymatic assay of nanoprobe activation; assay type: biochemical; settings: chymotrypsin 0.01 mg/mL, 82-fold excess activity; n = 3

Compound | survival of CMy-Tg mice (CMy-Tg mice [1]) | granzyme B activity, fluorescence intensities in hearts (granzyme B activity [2]; dexamethasone administration in vivo, vehicle 504±263, P=0.002) | granzyme B protein concentrations in OT-1 CD8+ T cells and their culture medium ([3]; 48 hours of anti-CD3 stimulation) | probe signals colocalized with granzyme B activity ([3]; CMy-Tg cardiomyocytes co-cultured with OT-1 CD8+ T cells, confocal microscopy) | serum concentrations of granzyme B, interferon-γ, and cardiac troponin-I (CMy-Tg mice [4]) | protein levels of granzyme B and active caspase-3 in hearts (CMy-Tg mice [4]; Western blot) | fluorescent signal from the probe incubated with lysates ([5]; lysates of Balb/c WT CD8+ T cells stimulated with anti-CD-3, 48 hours) | fluorescent signal from the probe incubated with lysates ([5]; lysates of granzyme B-deficient CD8+ T cells) | signals from the probe in heart tissues and sections, EAM Balb/cByJ vs WT mice (granzyme B activity [6]) | signal compared with ProSense 680 (granzyme B activity [2]; CD8+ T cell-mediated myocardial injury model) | probe activation on incubation with chymotrypsin (chymotrypsin)
C[C@@H]1C[C@H]2[C@@H]3CCC4=CC(=O)C=C[C@]4(C)[C@@]3(F)[C@@H](O)C[C@]2(C)[C@@]1(O)C(=O)CO [dexamethasone] | survived for 28 days | 194±77 fluorescence intensities | did not mute this rise | decreased the probe signals | limited these increases | reduced these concentrations | – | – | – | – | –
GIEFDSGGC [granzyme B-sensitive nanoprobe] | – | – | – | – | – | – | increased above baseline after 48 hours | did not demonstrate a comparable increase | higher signals | substantially higher signal | activation comparable in intensity to Granzyme B

Reference: PMC4553143 (Circulation research, 2015)
